In paper PMC7611355 (Bioconjugate chemistry, 2020):

Key:
[1] = Ex vivo biodistribution by gamma counting; assay type: in vivo, BALB/c mice; conditions: 120 min postinjection
Outline: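 Female BALB/c mice (6-8 weeks, 17-20 g; 5 per tracer) were anaesthetised with isoflurane (2-3% in oxygen) and the radiotracer (100 ± 15 µL, 2.2-16.2 MBq) was injected via a tail-vein cannula. After a 1 h PET scan the mice recovered and were culled at 2 h postinjection. Organs were harvested, weighed and gamma-counted against standards prepared from the injected material, giving %ID/g.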

[2] = In vitro calcium mineral binding: mean across non-HAp calcium minerals; conditions: saline, room temperature, 1 h
Outline: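 Each calcium salt (carbonate, dibasic phosphate, pyrophosphate, β-tricalcium phosphate, oxalate; 1 mg) was suspended in saline (1 mL). Radiotracer (~700 kBq) was added and shaken for 1 h at room temperature. After centrifuging at 9677 g for 5 min, supernatant and pellet activities were counted separately.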

[3] = In vitro calcium mineral binding: hydroxyapatite
Outline: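 Hydroxyapatite (1 mg) was suspended in saline (1 mL). For blocking, the suspension was preincubated overnight with unlabelled agent: pamidronate (27.9 mg, 100 µmol), alendronate or sodium fluoride, matched to each tracer. Radiotracer (~700 kBq) was added and shaken for 1 h at room temperature. After centrifuging at 9677 g for 5 min, supernatant and pellet activities were counted.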

[4] = Dynamic PET-CT imaging, ROI pharmacokinetics in healthy mice; assay type: in vivo, BALB/c mice
[5] = Shelf life at room temperature; assay type: physicochemical; conditions: solid; measured by NMR, MS, and elemental analysis
[6] = cited from earlier work

| SMILES | femur uptake [1] [%ID/g] | mean binding across non-HAp minerals [2] [%] | mean binding to HAp ([3]; saline, room temperature, 1 h, non-blocked) [%] | mean blocked binding to HAp ([3]; salt preincubated with excess unlabeled BP or fluoride) [%] | area under the curve from 3-59 min (AUC3-59) ([4]; heart ROI as proxy for blood) [%ID min mL^-1] | knee uptake (ROI image analysis) ([4]; mice, i.v., at 60 min postinjection) [%ID mL^-1] | shelf life at room temperature [5] | pKa (amine) [6] |
| --- | --- | --- | --- | --- | --- | --- | --- | --- |
| [18F-].[Na+] [[^18F]NaF] | 47.1 ± 8.3 | 8.4 ± 4.6 | 88.4 ± 4.6 | 2.2 ± 0.2 | 122.3 ± 5.1 | 54.5 ± 5.1 | – | – |
| NCCC(O)(P(=O)(O)O)P(=O)(O)O [Pamidronate, pamidronate disodium dihydrate] | – | – | – | – | – | – | at least 4485 days | 10.40-13.06 |
